Activity calls are given as the source filed them. No cut-off for these calls is given here.
Assays:
[1] = biological target: T1, Protein deacetylase HDAC6 (Homo sapiens) (UniProt Q9UBN7); test: Inhibition of HDAC6 in human SH-SY5Y cells assessed as increase in acetylation of alpha-tubulin at 0.1 to 1 uM after 24 hrs by Western blot analysis; type: cell-based
T1 sequence (whole entry): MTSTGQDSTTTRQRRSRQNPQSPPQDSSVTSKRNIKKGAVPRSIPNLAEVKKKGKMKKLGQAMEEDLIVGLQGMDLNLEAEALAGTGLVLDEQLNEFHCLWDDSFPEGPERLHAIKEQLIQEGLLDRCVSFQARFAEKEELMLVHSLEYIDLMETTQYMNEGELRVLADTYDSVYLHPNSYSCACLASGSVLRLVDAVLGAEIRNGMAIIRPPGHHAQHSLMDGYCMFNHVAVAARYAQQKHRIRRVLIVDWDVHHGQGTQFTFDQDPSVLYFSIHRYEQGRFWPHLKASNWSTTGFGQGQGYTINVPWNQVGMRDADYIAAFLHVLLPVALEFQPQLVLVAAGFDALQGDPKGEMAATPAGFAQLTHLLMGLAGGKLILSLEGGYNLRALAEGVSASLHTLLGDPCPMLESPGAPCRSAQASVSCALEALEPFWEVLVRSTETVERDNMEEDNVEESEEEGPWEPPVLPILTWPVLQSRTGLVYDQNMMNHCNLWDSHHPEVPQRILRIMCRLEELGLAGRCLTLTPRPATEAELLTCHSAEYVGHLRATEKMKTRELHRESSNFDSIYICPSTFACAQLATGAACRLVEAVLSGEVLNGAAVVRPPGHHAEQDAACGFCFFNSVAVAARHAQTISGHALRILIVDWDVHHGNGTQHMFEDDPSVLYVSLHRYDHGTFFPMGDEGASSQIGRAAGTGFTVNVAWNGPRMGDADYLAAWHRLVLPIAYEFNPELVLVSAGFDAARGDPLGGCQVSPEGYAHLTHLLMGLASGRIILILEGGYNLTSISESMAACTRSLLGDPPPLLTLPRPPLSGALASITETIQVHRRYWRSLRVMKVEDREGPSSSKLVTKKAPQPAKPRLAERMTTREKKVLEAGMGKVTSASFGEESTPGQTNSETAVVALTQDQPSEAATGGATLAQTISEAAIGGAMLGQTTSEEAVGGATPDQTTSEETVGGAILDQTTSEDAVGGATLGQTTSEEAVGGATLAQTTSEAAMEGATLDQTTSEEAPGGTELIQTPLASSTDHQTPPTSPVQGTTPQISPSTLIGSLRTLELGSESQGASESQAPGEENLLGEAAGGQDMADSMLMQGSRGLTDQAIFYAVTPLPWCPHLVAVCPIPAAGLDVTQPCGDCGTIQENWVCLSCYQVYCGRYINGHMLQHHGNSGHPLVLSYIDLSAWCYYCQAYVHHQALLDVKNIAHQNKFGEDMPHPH
How it was run: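 SH-SY5Y cells in MEM with 10% FBS at 37 °C, 5% CO2, treated 24 h at 0.1–1 µM. Lysates in HEPES/Triton buffer; 20 µg protein run on SDS-PAGE and immunoblotted for acetyl-α-tubulin, α-tubulin, acetyl-histone H3 and histone H3 with ECL detection.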

[2] = biological target: T1, Protein deacetylase HDAC6 (Homo sapiens); test: Inhibition of HDAC6 in human SH-SY5Y cells transfected with pCAX FLAG APP and pRK5-EGFP-Tau P301L plasmids assessed as suppression of phosphorylated tau P301L mutant-induced apoptosis by measuring accumulation at sub-G1 phase at 0.01 uM after 24 hrs by propidium iodide staining-based flow cytometry (reference value: 22.01%); type: cell-based; design: scale not given: the % may be the effect or the level left
Mus musculus [3] = test: In vivo inhibition of HDAC6 in 3xTg-AD transgenic mouse brain hippocampal CA1 region assessed as downregulation of […] expression of beta-amyloid at 50 mg/kg, po administered daily for 3 months by Western blot analysis; type: functional, organism-based
Mus musculus [4] = test: In vivo inhibition of HDAC6 in 3xTg-AD transgenic mouse brain hippocampal CA1 region assessed as downregulation of scopolamine-mediated increase in Tau phosphorylation at Ser396 residue at 50 mg/kg, po administered daily for 3 months by immunohistochemical analysis; type: functional, organism-based
How it was run: (§1)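 Female 3xTg-AD mice, standard diet to 6 months of age, then 50 mg/kg orally once daily for three months; memantine 30 mg/kg in water as comparator. Brains removed and hippocampal CA1 sections immunostained for acetyl-α-tubulin and phospho-tau Ser396 and Ser404. Mean ± STD; one-way ANOVA.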

Mus musculus [5] = test: In vivo inhibition of HDAC6 in 3xTg-AD transgenic mouse brain hippocampal CA1 region assessed as downregulation of scopolamine-mediated increase in Tau phosphorylation at Ser404 residue at 50 mg/kg, po administered daily for 3 months by immunohistochemical analysis; type: functional, organism-based; how it was run: as §1
Mus musculus [6] = test: In vivo inhibition of HDAC6 in scopolamine-treated 3xTg-AD transgenic mouse brain hippocampal CA1 region assessed as increase in acetyl-alpha-tubulin level at 50 mg/kg, po administered daily for 3 months by immunohistochemical analysis; type: functional, organism-based; how it was run: as §1
Rattus norvegicus [7] = test: Reversal of scopolamine-induced spatial memory impairment in Wistar rat assessed as decrease in transfer latency time at 25 mg/kg, po administered once daily for 1 week followed by scopolamine challenge 90 mins prior to test by elevated plus maze test; type: functional, organism-based
How it was run: (§2)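 Male Wistar rats, 7 weeks old, dosed orally at 25 mg/kg in 1% carboxymethyl cellulose/0.5% Tween 80 once daily. Scopolamine 1 mg/kg i.p. 90 min before test trial (controls excluded). Morris water maze (hidden platform escape latency), elevated plus maze (started at open-arm end, time to closed arm), then CA1 phospho-tau Ser396/Ser404 immunohistochemistry.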

[8] = biological target: T1, Protein deacetylase HDAC6 (Homo sapiens); test: Inhibition of HDAC6 in human SH-SY5Y cells transfected with pCAX FLAG APP and pRK5-EGFP-Tau P301L plasmids assessed as reduction in formed Tau P301L mutant aggregates level at 1 uM after 24 hrs by Western blot analysis; type: cell-based
How it was run: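 Cotransfected SH-SY5Y cells (1 × 10^7) treated 24 h at 1 µM, lysed in sucrose/HEPES pH 7.2 buffer; 190,000 g supernatant = cytosol. Pellet treated with 5 µM nocodazole, re-spun; residual pellet extracted with sodium carbonate pH 11.5 and washed in 1% SDS to give aggregate fraction. Equal protein by SDS-PAGE immunoblot.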

Mus musculus [9] = test: In vivo inhibition of HDAC6 in 3xTg-AD transgenic mouse brain hippocampal CA1 region assessed as downregulation of scopolamine-mediated increase in Tau phosphorylation at Ser404 residue at 50 mg/kg, po administered daily for 3 months by Western blot analysis; type: functional, organism-based
How it was run: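 Female 3xTg-AD mice, fed standard diet to 6 months of age, then dosed orally at 50 or 100 mg/kg once daily for three months. Brains removed; hippocampal tissue lysates immunoblotted for acetyl-α-tubulin and phospho-tau Ser396 and Ser404. Mean ± STD; one-way ANOVA.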

Rattus norvegicus [10] = test: Reversal of scopolamine-induced spatial memory impairment in Wistar rat assessed as reduction in escape latency in hidden platform at 25 mg/kg, po administered once daily for 1 week followed by scopolamine challenge 90 mins prior to test by Morris water maze test; type: functional, organism-based; how it was run: as §2
Mus musculus [11] = test: In vivo inhibition of HDAC6 in 3xTg-AD transgenic mouse brain hippocampal CA1 region assessed as downregulation of […] expression of beta-amyloid at 50 mg/kg, po administered daily for 3 months by immunohistochemical analysis; type: functional, organism-based

In the case of `COc1ccc(C(=O)c2ccc3c(ccn3Cc3ccc(C(=O)NO)cc3)c2)cc1`, the inhibition [1] is reported as “Active”, the Activity [2] is reported as 15.6% and the inhibition (Mus musculus [3]) is reported as “Active”. The inhibition (Mus musculus [4]) was “Active”, the inhibition (Mus musculus [5]) was “Active” and the inhibition (Mus musculus [6]) was “Active”. The Activity (Rattus norvegicus [7]) was “Active”, the inhibition [8] was “Active” and the inhibition (Mus musculus [9]) was “Active”. For the same compound, the Activity (Rattus norvegicus [10]) was “Active” and the inhibition (Mus musculus [11]) was “Active”.

Reference: ChEMBL document CHEMBL4196108, “5-Aroylindoles Act as Selective Histone Deacetylase 6 Inhibitors Ameliorating Alzheimer's Disease Phenotypes” (J Med Chem, 2018)
